# Screening results from PubChem BioAssay.
# CRFBP-R2 agonist = agonists of human CRF-binding protein/CRF-R2 receptor complex. actives 0.46% (n = 350,000). HEK293 CRF-R2/CRF-BP, calcium dye fluorescence (FLIPR); percent of saturating CRF peptide response. activation, % at 13.2 µM;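 active = activation of at least 50%, plus an integration ratio under a set limit after plate pattern correction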;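 also: plate controls were neutral control wells without compound for no effect and CRF at EC100 for full effect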
# MIN6 prolif-1 = induces beta-cell replication in MIN6 cells; proliferation, % at 10 µM; MIN6 cells proliferation, ATPlite luminescence, 48 h; cells starved in 0.2% serum; 100% = growth in 10% serum; actives 0.29% (n = 330,000); AID 2380;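 active = compounds whose signal lies at least 3.5 SD above the mean of all wells on their plate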;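 also: 0% = DMSO-treated cells in low-serum medium and 100% = 10% serum control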
# iPSC survival up = hiPSC single-cell survival enhancement; ATPlite luminescence; 100% = ROCK inhibitor wells, 0% = DMSO; AID 602274; actives 0.044% (n = 360,000); survival enhancement, % at 20 µM; in the data active = survival enhancement above about 18%;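 also: cells exposed to compounds for 16 hours before the ATP read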
# Cardio protect = protects H9c2 cardiomyocytes from peroxide injury; H2O2 injury protection, ATPLite, 2 h; protection from H2O2 cell death, % at 20 µM; actives 0.63% (n = 360,000); AID 588492;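 active = compounds giving at least 50% protection of heart cells from peroxide-induced death in the single-dose screen, raw or plate-pattern-corrected value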;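 also: 0% = DMSO wells with peroxide and 100% = DMSO wells without peroxide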
# UCH37 inh = human UCH37 deubiquitinating enzyme inhibition. AID 588478. Q9Y5K5. inhibition, % (concentration not given with the values). purified proteasome/UCH37, Ub-AMC cleavage fluorescence. actives 0.33% (n = 330,000);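 active = mean inhibition over replicate wells above about 20%, limit read from the data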;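 also: 0% = compound-free wells with enzyme and 100% = wells lacking proteasome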
# Target sequence (Q9Y5K5 whole entry, looked up): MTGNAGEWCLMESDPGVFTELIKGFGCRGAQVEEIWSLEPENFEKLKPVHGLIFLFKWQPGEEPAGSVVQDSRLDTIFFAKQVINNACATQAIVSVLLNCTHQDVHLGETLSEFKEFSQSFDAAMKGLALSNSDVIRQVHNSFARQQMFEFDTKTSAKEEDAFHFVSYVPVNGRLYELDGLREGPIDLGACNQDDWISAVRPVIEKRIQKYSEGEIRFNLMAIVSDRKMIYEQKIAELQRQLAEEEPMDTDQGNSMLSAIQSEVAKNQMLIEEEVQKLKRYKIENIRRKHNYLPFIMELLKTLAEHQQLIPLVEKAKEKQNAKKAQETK
#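 assay system = human UCH37 enzyme supplied as purified proteasome complex | amount = proteasome at 0.15 nM in the dispensed enzyme solution | schedule = 30 min compound-proteasome preincubation then 25 min substrate reaction, room temperature | measured by = fluorescence, ex 355 nm, em 460 nm | benchmarks = no-proteasome wells (full inhibition) and compound-free wells (no inhibition)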
# CRFR2-BP antag = blocks CRF-induced signaling of the CRF-BP/CRF-R2 complex; HEK293 CRF-R2/CRF-BP, CRF-induced calcium fluorescence; inhibition, % at 11.8 µM; actives 0.59% (n = 350,000);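 active = inhibition of the ligand-induced calcium signal above about 50% at the single tested concentration, limit read from the data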
# MIN6 prolif-2 = confirmation of inducers of beta-cell replication in MIN6 cells. shares compounds with MIN6 prolif-1. MIN6 beta-cell proliferation, ATPlite luminescence, 48 h; cells kept in 0.2% serum; scaled between 0.2% and 10% serum. proliferation increase, % at 50 µM. 920 tested, under 10 active. AID 463095;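 active = proliferation increase above 40% at any of the four tested concentrations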
# Active calls of the source: *; i = inactive; / = not tested or not shown. Hits are enriched below; roughly 2.1% of the tested compounds scored in any of these assays.
SMILES,CRFBP-R2 agonist,MIN6 prolif-1,iPSC survival up,Cardio protect,UCH37 inh,CRFR2-BP antag,MIN6 prolif-2
CN1/C(=C/c2cccc[n+]2CCO)Sc2ccccc21,6,-3,-1,2,3,-1,/
O=C(COC(=O)c1cccc2c1C(=O)c1ccccc1C2=O)NC1CCCCC1,0,1,-1,58*,3,-8,/
COc1ccccc1-n1c(=O)c(C#N)c(-c2ccc([N+](=O)[O-])cc2)c2cc(C(=O)c3cc(F)ccc3O)cnc21,0,-3,-1,7,1,19,/
CC1=C(c2ccccc2)[N+](=O)C2(CCCC2)N1[O-],0,0,1,5,3,6,/
C=CCn1c(Cc2c(C)[nH]c3ccccc23)nnc1SCC(=O)NCc1ccc(F)cc1,-1,6.9*,0,8,0,-33,-5
O=C(CSc1nnc(CNC(=O)c2cccs2)o1)Nc1cccc(F)c1,0,3,0,-1,1,2,/
O=C1C(Nc2ccccc2)=C(N2CCCCC2)C(=O)c2ccccc21,0,-6,-5,-30,7,-3,/
COc1cc(NC(=S)N2CCC(C(N)=O)CC2)cc(OC)c1,-6,0,0,-6,4,19,/
COc1cccc(CN(CC2CCCO2)S(=O)(=O)c2ccc(-n3cnnn3)c(OC)c2)c1 (stereo not drawn),0,9.3*,1,19,1,-6,0
Cc1ccc(NC(=O)C2CC(=O)N/C(=N/N=Cc3ccco3)S2)cc1 (stereo not drawn),/,/,/,/,2,/,/
Cc1ccc2c(c1Br)C(=NN1C(=O)c3ccccc3C1=O)C(=O)N2,/,/,/,/,-1,/,/
CCOC(=O)CSc1nc2ccccc2c(=O)n1C1CCCC1,-1,5.3*,3,1,3,6,-6
CC1CN(c2nc(N(C)c3ccccc3)nc(N)c2[N+](=O)[O-])CC(C)O1 (stereo not drawn),1,8.7*,1,-7,/,8,-3
COc1nc(-c2ccncc2)nc2ccccc12,-1,6.2*,-1,3,-1,-16,-5
Cc1cccc(C)c1OCC(=O)Nn1c(COc2ccccc2)nc2ccccc2c1=O,-1,19*,2,3,4,0,3
Cc1cccn2c(=O)c(/C=C(\C#N)C(N)=O)c(N3CCN(c4ccccc4)CC3)nc12,-4,6.9*,0,14,-24,3,-6
CCOc1cc(/C=N/n2nnnc2N)ccc1OCc1c(C)no[n+]1[O-],-1,0.0*,0,-1,/,9,3
O=C(CSc1nnc(CNC(=O)c2cccs2)o1)Nc1cccc(C(F)(F)F)c1,-1,5.1*,3,-7,0,19,-1
O=C(CN1CCN(Cc2ccccc2)CC1)NN=Cc1cccnc1,/,/,/,/,2,/,/
COc1ccc(-c2nn3c(C4CCCCC4)nnc3s2)cc1OC,1,9.1*,3,12,-2,-15,-6
OC1CCN(C(=S)NCCc2ccccc2)CC1,2,-1,5,5,1,-7,/
Brc1ccccc1C=NN1CCCCC1,/,/,/,/,2,/,/
O=C(COC(=O)Cc1n[nH]c(=O)c2ccccc12)Nc1c(Cl)cccc1C(F)(F)F,2,2,0,25,-1,11,/
CCOc1ccc2nc(SCC(=O)N3CCCCCC3)c(C#N)cc2c1,0,5.3*,5,3,0,22,0
CC(C)(C)OC(=O)NN=Cc1ccc(N2CCOCC2)s1,/,/,/,/,-4,/,/
SMILES,CRFBP-R2 agonist,MIN6 prolif-1,iPSC survival up,Cardio protect,UCH37 inh,CRFR2-BP antag,MIN6 prolif-2
Nc1c(C(=O)NN=Cc2ccc(Cl)cc2)cnn1-c1ccccc1,/,/,/,/,3,/,/
Cc1ccc(C(=O)OCC(=O)NCCN2C(=O)CSC2=O)cc1[N+](=O)[O-],-2,2,0,1,3,-5,/
CC(=O)Nc1nnc(SCC(=O)NCc2ccc3c(c2)OCO3)s1,-2,13*,0,-3,0,15,-2
COc1ccc(/C(C)=N/NC(=O)CNC(=O)c2cccnc2)c(OC)c1,0,6.4*,-1,8,/,-24,1
Cc1cc(C)c2c(c1)/C(=N/NC(=O)c1cc(C)oc1C)CCC2,0,0.0*,-2,-11,/,-14,-1
CCOC(=O)C1CCN(C(=O)c2ccc(C)o2)CC1,1,9.3*,0,4,/,13,5
Fc1cccc(Nc2nc3ccccc3n3nnnc23)c1,2,13*,0,19,-27,-45,4
COc1nc(N(C)C)nc(N(C#N)S(=O)(=O)c2ccc(C)cc2)n1,-2,5.8*,0,-4,/,20,1
CCOC(=O)C1=C(COC(=O)/C=C/c2ccc(OC)cc2OC)NC(=O)NC1C (stereo not drawn),-3,13*,0,31,/,-7,2
Cc1ccc(C)c(S(=O)(=O)NN=Cc2ccc(N(C)C)cc2)c1,/,/,/,/,8,/,/
Oc1cc(Br)ccc1C=Nc1ccc(N2CCCCC2)cc1,1,-4,3,33,1,0,/
Nc1nn2c(-c3ccccc3)cc(=O)[nH]c2c1N=Nc1ccc(O)cc1,97*,-6,-1,28,10,-105,/
COCCCn1c(C(=O)NC2CCCCC2C)cc2c(=O)n3cccc(C)c3nc21 (stereo not drawn),-1,4.9*,0,13,i,-21,-6
Cc1ccc(C=NNC(=O)c2nnn(-c3nonc3N)c2CSc2ccccc2)o1,/,/,/,/,0,/,/
CCN(CC)C(=O)c1c(C)nc2ccccn12,-8,-2,1,14,2,85*,/
COc1ccc(C(CNC(=O)c2oc3ccc(OC)cc3c2C)N2CCCC2)cc1 (stereo not drawn),3,-5,-1,0,-14,-4,/
COc1ccc(N(C(=O)CNC(=O)c2cccs2)C(C(=O)NC2CCCC2)c2ccncc2)cc1 (stereo not drawn),-1,7.3*,0,8,/,5,0
O=C(CCN1CCCC1=O)NC1CCCc2c1cnn2-c1ccc(F)cc1F (stereo not drawn),0,-1,0,-2,6,2,/
COCC(=O)Nc1sc2c(c1C(=O)OC)CCCC2,0,7.7*,-2,-2,-6,-3,-6
O=C(O)c1cc(-c2ccccc2Cl)n(-c2ccc(F)cc2)n1,-1,8.0*,0,-2,5,-6,-2
CCC(C)(C(=O)NC1CCCC1)N(Cc1ccco1)C(=O)Cc1cccs1 (stereo not drawn),-3,12*,-4,5,1,9,-2
